GASC1 inh = blocks human GASC-1 (KDM4C) demethylase activity; Q9H3R0; GST-KDM4C 2-372, H3K9me3 peptide, LANCE TR-FRET; inhibition, % at 12.5 µM; 96,000 compounds, 0.15% hits; AID 720574;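 active = mean replicate inhibition above about 25%, with at least 55% of replicates also reaching it, limit read from the data, passing the limit was not always enough; inconclusive = only one of those two conditions met; inactive = neither condition met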
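System – N-terminal GST-fused human GASC-1 (KDM4C) fragment, residues 2-372 · Input – enzyme final amount 10 nM · Technique – LANCE TR-FRET, Eu antibody, ULight-streptavidin, EDTA, ex 340 nm, em 618/671 nm · Medium – HEPES buffer, pH 7.5, plus ascorbate · Incubation – enzyme reaction 30 min, then detection 60 min, both room temperature · Reagent – H3K9me3 peptide with Fe(II)/2OG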
IDH1 R132H inh = IDH1 R132H (human) inhibition; O75874; IDH1 R132H reductase, diaphorase/resazurin fluorescence, 60 min; inhibition, % at 10 µM; 70,000 compounds, 0.18% hits; AID 624101; in the data active = inhibition above about 34%; inconclusive = no clear call, values can overlap the other calls; inactive = below about 11%
Target sequence (O75874 whole entry R132H): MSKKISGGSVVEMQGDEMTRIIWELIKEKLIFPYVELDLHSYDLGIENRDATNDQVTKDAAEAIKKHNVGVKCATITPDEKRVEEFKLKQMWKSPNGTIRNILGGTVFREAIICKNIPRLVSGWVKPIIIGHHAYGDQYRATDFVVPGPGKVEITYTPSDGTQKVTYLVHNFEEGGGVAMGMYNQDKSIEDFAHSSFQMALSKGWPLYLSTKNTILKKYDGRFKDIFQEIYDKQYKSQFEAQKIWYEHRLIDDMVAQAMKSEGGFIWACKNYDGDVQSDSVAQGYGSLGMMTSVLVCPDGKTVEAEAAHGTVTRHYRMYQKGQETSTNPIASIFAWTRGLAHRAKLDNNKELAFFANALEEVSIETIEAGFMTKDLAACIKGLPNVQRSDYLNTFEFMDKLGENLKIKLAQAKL
T cruzi growth-1 = inhibitors of T. cruzi proliferation | 77,000 compounds, 5.9% hits | T. cruzi beta-gal in NIH3T3, GalScreen luminescence, 90 h | inhibition, % at 8.34 µM;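 active = mean inhibition above about 93%, with at least 55% of replicates each passing it, limit read from the data, passing the limit was not always enough; inconclusive = only one of those two conditions holds; inactive = neither condition holds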
Pf Dd2 inh = blocks growth of Plasmodium falciparum Dd2 parasites; P. falciparum Dd2 growth, SYBR Green, 72 h; active compounds read low; activity change, % at 10 µM; 94,000 compounds, 2.3% hits; AID 1159554; in the data active = activity change below about -80%; inconclusive = no clear call, values can overlap the other calls
T cruzi growth-2 = inhibitors of T. cruzi proliferation; shares compounds with T cruzi growth-1; T. cruzi beta-gal in NIH3T3, GalScreen luminescence, 90 h; inhibition, % at 8.35 µM; 5,600 compounds, 72% hits;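 active = mean replicate inhibition above about 95% and at least 55% of replicates individually reaching it, limit read from the data; inconclusive = only one of the two criteria is met; inactive = neither criterion is met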
T cruzi growth-3 = blocks T. cruzi growth in NIH3T3 host cells; shares compounds with T cruzi growth-1; T. cruzi beta-gal in NIH3T3, GalScreen luminescence, 90 h; inhibition, % at 2.09 µM; 5,600 compounds, 21% hits; AID 651740;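 active = mean inhibition above about 95%, with at least 55% of replicates also reaching it, limit read from the data; inconclusive = meets just one of the two conditions; inactive = meets neither condition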
3T3 cytotox = NIH/3T3 (mouse) viability loss. cytotoxicity (signal decrease), % at 8.35 µM. AID 651742. NIH/3T3 viability, CellTiter-Glo ATP luminescence, 90 h. shares compounds with T cruzi growth-1. 5,600 compounds, 14% hits;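 active = mean signal decrease across replicates above about 35% based on untreated-well scatter, with enough replicates individually passing, limit read from the data; inconclusive = no rule stated though some were filed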
NIH3T3 tox 2 = cytotoxicity in mouse NIH/3T3 fibroblasts; shares compounds with T cruzi growth-1; inhibition, % at 24.9 µM; AID 651744; 5,600 compounds, 56% hits; NIH/3T3 viability, CellTiter-Glo ATP luminescence, 90 h;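 active = mean loss of cell viability signal at or above a set limit, and enough replicates individually reaching it; inconclusive = meets only the mean limit or only the replicate share; inactive = meets neither condition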
Numbers stand for hits; n = inactive; u = inconclusive; x = no result given. Only some compounds are listed: those with a hit (about 5.9% of all), similar ones and a draw of the others.

SMILES	GASC1 inh	IDH1 R132H inh	T cruzi growth-1	Pf Dd2 inh	T cruzi growth-2	T cruzi growth-3	3T3 cytotox	NIH3T3 tox 2
C[C@H]1CN([C@@H](C)CO)C(=O)c2cccc(N(C)C)c2O[C@@H]1CN(C)C(=O)Nc1ccc(C(F)(F)F)cc1	n	n	n	n	x	x	x	x
CC(C)C#Cc1cnc2c(c1)C(=O)N([C@H](C)CO)C[C@H](C)[C@H](CN(C)C(=O)Nc1ccc(F)cc1)O2	n	n	116.3	n	n	n	n	86.4
CC(=O)N1CCCCN2[C@H](C1)[C@@H](c1ccc(C#Cc3ccccc3F)cc1)[C@@H]2CO	n	x	112	n	u	n	n	106
C[C@@H]1CN([C@@H](C)CO)C(=O)c2cc(NC(=O)Nc3ccc(C(F)(F)F)cc3)ccc2O[C@@H](C)CCCCO[C@@H]1CN(C)C(=O)C1CCCCC1	n	n	n	n	x	x	x	x
COc1ccc2c3c([nH]c2c1)[C@@H](CO)N(C(=O)CN(C)C)CC31CN(Cc2ccccc2)C1	n	x	x	n	x	x	x	x
C[C@H](CO)N1C[C@H](C)[C@H](CN(C)C(=O)Nc2cccc3ccccc23)OCCCC[C@H](C)Oc2ccc(NS(=O)(=O)c3ccc(Cl)cc3)cc2C1=O	n	x	95.7	n	101.3	n	n	n
COC(=O)c1cccc(NC(=O)CSc2nc(C)cc(-c3ccccc3)n2)c1	x	n	x	x	x	x	x	x
COc1ccccc1C#Cc1cnc2c(c1)C(=O)N([C@@H](C)CO)C[C@@H](C)[C@H](CN(C)C(=O)CC1CC1)O2	n	n	108	n	112	111	n	45
O=S(=O)(c1ccccc1F)N1CC[C@H]2[C@H](CO)Nc3ccc(-c4ccc(F)cc4)cc3[C@H]21	n	x	n	n	x	x	x	x
CCn1c(SCC(=O)Nc2cccc(Cl)c2)nnc1-c1ccco1	x	n	x	x	x	x	x	x
CN1C(=O)c2cc(NC(=O)c3ccc(F)c(F)c3)ccc2OC[C@H]2O[C@@H](CC(=O)N[C@H]3CCN(Cc4ccccc4)C3)CC[C@@H]21	n	x	n	x	x	x	x	x
CC(C)C#Cc1cnc2c(c1)C(=O)N([C@@H](C)CO)C[C@H](C)[C@H](CN(C)C(=O)Nc1ccc(F)cc1)O2	n	x	101.7	n	n	n	n	u
COc1ccc(S(=O)(=O)N2CCCCN3[C@H](CO)[C@H](c4ccc(C#CC5CC5)cc4)[C@H]3C2)cc1	n	x	100	n	106	111	54	105
O=C(Nc1cccc(F)c1)N1CCCCN2[C@@H](CO)[C@H](c3ccc(C#CC4CC4)cc3)[C@@H]2C1	n	x	u	n	n	102.2	104.9	106.0
CS(=O)(=O)N1CCCCN2[C@@H](CO)[C@H](c3ccc(C4=CCCC4)cc3)[C@@H]2C1	n	x	u	n	n	n	n	n
C[C@@H]1CCCCO[C@H](CN(C)C(=O)C2CCCCC2)[C@H](C)CN([C@@H](C)CO)C(=O)c2cc(NC(=O)Nc3ccc(C(F)(F)F)cc3)ccc2O1	n	x	118	n	98	118	n	n
CNC[C@@H]1OCCCC[C@@H](C)Oc2ccc(NC(=O)Nc3ccc(C(F)(F)F)cc3)cc2C(=O)N([C@@H](C)CO)C[C@@H]1C	n	n	n	n	x	x	x	x
N#Cc1ccc(-c2ccc3c(c2)[C@@H]2[C@@H](CCN2Cc2ccc4c(c2)OCO4)[C@@H](CO)N3)cc1	n	x	101	n	105	102	n	106
O=C(C1CCC1)N1CCCCN2[C@H](CO)[C@H](c3ccc(C#CC4CCCC4)cc3)[C@H]2C1	x	x	101	n	104	n	n	103
Cc1ccccc1-c1ccc([C@H]2[C@@H](CO)N3CCCCN(C(=O)CN4CCOCC4)C[C@@H]23)cc1	n	x	u	n	n	n	n	n
Cc1cc(C)c(OCCCCNCCO)c(C)c1	x	n	x	x	x	x	x	x
COC(=O)c1c(NC(=S)NCCn2cc(Br)cn2)sc2c1CCC2	x	n	x	x	x	x	x	x
O=C(Nc1cc(F)ccc1F)N1CCCCN2[C@@H](CO)[C@H](c3ccc(-c4cccnc4)cc3)[C@@H]2C1	n	x	u	n	97.3	n	n	n
CCCC(=O)Nc1nc2c(ncn2C2O[C@H]3COP(=O)(O)O[C@@H]3[C@@H]2OC(=O)CCC)c(=O)[nH]1 (stereo not given in full)	x	n	x	x	x	x	x	x

High-throughput results deposited in PubChem by Broad Institute.
